Shown are actives, neighbours in structure and some others; about 2.7% of the full set was active somewhere.
TCR CD3 inh – blocks the human TCR-CD3 interaction; TAMRA-labeled TCR probe fluorescence, biochemical; inhibition, % at 9.4 µM; actives 0.37% (n = 360,000); AID 651800; in the data active means inhibition above about 19%;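 further: recombinant mutant TCR 2C K166C tagged with TAMRA read by polarization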
HTRA1 inh – inhibitors of human serine peptidase HTRA1 | recombinant HTRA1, FP-rhodamine activity-based probe, fluorescence polarization | inhibition, % at 5.96 µM | actives 0.5% (n = 340,000); in the data active means inhibition above about 36%
mABHD4 FP – ABHD4 (mouse) inhibition, primary FP screen; Q8VD66; purified mABHD4, FP-Rh probe fluorescence polarization; inhibition, % at 8.92 µM; actives 0.54% (n = 370,000);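 active means inhibition exceeding the mean over every tested compound plus 3 SD, cut at about 30% in these data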
Target sequence (Q8VD66 whole entry, looked up): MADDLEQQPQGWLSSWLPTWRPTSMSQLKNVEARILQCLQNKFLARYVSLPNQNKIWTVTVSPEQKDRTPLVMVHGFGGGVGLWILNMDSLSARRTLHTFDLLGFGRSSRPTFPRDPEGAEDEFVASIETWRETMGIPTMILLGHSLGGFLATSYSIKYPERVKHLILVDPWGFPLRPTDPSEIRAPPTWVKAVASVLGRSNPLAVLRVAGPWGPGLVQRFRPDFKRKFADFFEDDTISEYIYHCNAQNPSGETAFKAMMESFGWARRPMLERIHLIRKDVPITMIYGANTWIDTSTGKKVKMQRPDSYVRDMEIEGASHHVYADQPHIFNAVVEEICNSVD
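Doses – 8.92 µM, single dose · Material – wild-type mouse ABHD4 protein · Replication – single well per compound (singlicate) · Measure – percent inhibition of probe binding, normalized to plate controls · Schedule – 45 min compound pre-incubation plus 60 min probe step, 25 °C · Detection – fluorescence polarization with parallel and perpendicular emission, 525/598 nm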
SIAE primary – inhibitors of human sialic acid acetylesterase SIAE; inhibition, % at 9.66 µM; Q9HAT2; SIAE FP-Rh probe binding, fluorescence polarization; actives 0.69% (n = 370,000); AID 1053197;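 active means inhibition above a cutoff: mean of compounds within the control limits plus 3 SD of those, cut at about 17% in these data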
PRMT1 inh – inhibitors of human PRMT1. Q99873. actives 1.3% (n = 370,000). recombinant PRMT1, activity-based probe fluorescence polarization. inhibition, % at 2.79 µM;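 active means inhibition above about 21% made by adding two undisclosed values, limit read from the data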
PRMT1 inh conf – confirmation of human PRMT1 inhibitors. shares compounds with PRMT1 inh. recombinant His-PRMT1, activity-based probe fluorescence polarization. inhibition, % at 2.79 µM. actives 42% (n = 3,300). AID 687036;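 active means mean inhibition across replicates above the hit cutoff derived for the earlier primary screen, cut at about 22% in these data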
A number is an active result; 0 = inactive; - = no result given; + = active, no number.

SMILES | TCR CD3 inh | HTRA1 inh | mABHD4 FP | SIAE primary | PRMT1 inh | PRMT1 inh conf
Cc1ccc(NC(=O)CSC2=NCCN2)cc1 | 0 | 0 | 0 | 0 | 32 | 0
Nc1c(C(=O)O)sc2nc(-c3ccccc3)c3c(c12)CCCC3 | 0 | 0 | 0 | 0 | 27 | 0
O=[N+]([O-])c1ccc2c(c1Nc1ccccc1)=NC1(CCCCC1)N=2 | 0 | 0 | 0 | 0 | 0 | -
CC1CN(C(=O)COc2ccc3c(-c4ccccc4)cc(=O)oc3c2)CC(C)O1 (stereo not given) | 0 | 0 | 0 | 0 | 0 | -
Cc1ccc(S(=O)(=O)NCC23C=CC(O2)C2C(=O)N(c4ccccc4)C(=O)C23)cc1 (stereo not given) | 0 | 0 | 0 | 0 | 81 | 0
COc1ccccc1C(=O)NNC(=O)c1ccc(C)cc1 | 0 | 0 | 0 | 0 | 0 | -
Cc1ccc(C2=N/C(=C\c3coc4ccccc4c3=O)C(=O)O2)cc1 | 0 | - | 0 | 0 | 37.5 | 0
CCC(C)NC(=O)CCS(=O)(=O)c1ccc(Br)s1 (stereo not given) | 0 | 0 | 0 | 0 | 0 | -
CCOC(=O)c1c(-c2ccc(C)o2)csc1NC(=O)CSc1nnc(C)s1 | 0 | 0 | 0 | 0 | 63.1 | 0
CCOC(=O)Cc1csc(-n2sc3ccccc3c2=O)n1 | 0 | 0 | 0 | 0 | 88.2 | 89.2
Cc1c(Br)cccc1NC(=O)C1(C)CCN1CCc1ccccc1 (stereo not given) | 0 | - | 0 | 0 | 0 | -
COc1ccc(C(C)=O)cc1COC(=O)C1CCN(C(=O)c2ccc(Cl)cc2)CC1 | 0 | 0 | 0 | 0 | + | 0
Cc1ccc(NC(=O)C2C3C=CC4(O3)C2C(=O)N(CCCN2CCCCC2)C4C(=O)NC2CCCCC2)cc1C (stereo not given) | 0 | 0 | 0 | 0 | 0 | -
C[C@@H]1CN([C@H](C)CO)S(=O)(=O)c2ccc(C#Cc3ccccc3F)cc2O[C@@H]1CN(C)C(=O)Cc1ccccc1 | 0 | 0 | 0 | 0 | 0 | -
CC1(C)Cc2[nH]c(=S)c(C#N)cc2CO1 | 0 | 0 | 0 | 0 | 41 | 24
Cc1ccc(C(C)C)cc1-n1nnc(-c2cccc(Cc3ccc4ccccc4c3)c2)c1C(C)O (stereo not given) | 0 | 0 | 0 | 0 | 0 | -
CCCCn1c(N)c(N(CCOC)C(=O)c2ccc3c(c2)OCCO3)c(=O)[nH]c1=O | 0 | 0 | 0 | 0 | 0 | -
Cc1cccc(/N=C/c2sc3ccccc3c2O)n1 | 0 | 0 | 0 | 0 | 36.6 | 0
Cc1ccc(CNC(=O)c2coc(=O)c3ccccc23)o1 | 0 | 0 | 0 | 0 | 32 | 0
OCC(O)C(O)C(O)C(O)C1NCCS1 (stereo not given) | 0 | 0 | 0 | 0 | 32 | 0
Cc1cc(NS(=O)(=O)c2ccc(NC(=O)CSc3nnc(-c4ccncc4)n3Cc3ccco3)cc2)nc(C)n1 | - | - | 0 | 0 | 33 | 0
CCCc1nc2c(sc3nc4c(cc32)COC(C)(C)C4)c(=O)n1Cc1ccco1 | 0 | 0 | 0 | 0 | 30 | 0
CCC(Oc1ccccc1)C(=O)Nc1ccccc1OC (stereo not given) | 0 | 0 | 0 | 0 | 0 | -
Oc1ccc2nnc3c(Br)cnn3c2c1 | 0 | 0 | 0 | 0 | 50 | 50
O=S1(=O)CC(O)C(O)CS1 (stereo not given) | 0 | - | 0 | 0 | 81 | 85
SMILES | TCR CD3 inh | HTRA1 inh | mABHD4 FP | SIAE primary | PRMT1 inh | PRMT1 inh conf
Cc1ccccc1NC(=O)c1sc2nc3c(c(-c4ccco4)c2c1N)CCC3 | 0 | 0 | 0 | 0 | 44 | 0
O=S(=O)(c1ccccc1)c1nc(-c2ccco2)oc1NCc1cccnc1 | 0 | 0 | 0 | 0 | 32 | 0
COc1ccc(N2C(=O)CC(Sc3n[nH]c(-c4ccccc4)n3)C2=O)cc1 (stereo not given) | 0 | 0 | 0 | 0 | 30 | 75
COc1ccc2c(c1)CCc1c-2nc2ccccc2c1N1CCOCC1 | 0 | 0 | 0 | 0 | 0 | -
CCc1cc2c(nc1CC)CCCN2S(=O)(=O)c1ccc(C)cc1 | 0 | - | 0 | 0 | 0 | -
COc1cccc(NC(=O)CN(C)C(=O)c2cc(-c3ccc(C)o3)nc3ccccc23)c1 | 0 | 0 | 0 | 0 | 51 | 0
COc1ccc(N2CC(C(=O)N[C@@H](C)C(=O)NCc3ccccc3OC)CC2=O)cc1 (stereo not given in full) | 0 | 0 | 0 | 0 | 0 | -
Cc1ccc(S(=O)(=O)Nc2ccc(Br)cc2C(NCC(=O)O)c2ccccc2)cc1 (stereo not given) | 0 | 0 | 0 | 0 | 0 | -
CCCC1C2CN(C(C)C)CC=C2C(C#N)=C(N)C1(C#N)C#N (stereo not given) | 0 | 0 | 0 | 23.6 | 70.1 | 22.1
O=C(O)CCN1C(=O)/C(=C2\C(=O)N(Cc3ccccc3Cl)c3ccccc32)SC1=S | 0 | 0 | 0 | 0 | 0 | -
Cc1ccc(N2C(=O)C3C4C=CC(CNC(=S)N5CCN(c6ccccc6)CC5)(O4)C3C2=O)cc1 (stereo not given) | 0 | 0 | 0 | 0 | 43 | 44
COCCN(C(=O)COC(=O)CCC(=O)c1cccs1)c1c(N)n(Cc2ccccc2)c(=O)[nH]c1=O | 0 | 0 | 0 | 0 | 0 | -
O=[N+]([O-])c1cc2c(cc1Br)-c1ccccc1C2 | 0 | 0 | 0 | 0 | 38 | 0
CC(=O)c1ccc(NC(=O)C(C)OC(=O)/C=C/c2ccco2)cc1 (stereo not given) | 0 | 0 | 0 | 0 | 31 | 0
CCOc1ccc(CCNC(=O)/C=C/c2ccco2)cc1OCC | 0 | 0 | 0 | 0 | 0 | -
O=[N+]([O-])c1cc([N+](=O)[O-])c2nonc2c1Nc1ccccc1O | 0 | 0 | 0 | 0 | 0 | -
COC(=O)C1=C(C)NC(=S)NC1c1ccc(-c2cc(Cl)ccc2Cl)o1 (stereo not given) | 0 | 0 | 0 | 0 | 70 | 0
COc1ccc(Cn2nnnc2C(c2cccs2)N2CCN(c3ccccc3)CC2)cc1 (stereo not given) | 0 | 0 | 0 | 0 | 0 | -
Cc1ccc(NC(=O)C2CCN(C(=O)c3ccccc3C)CC2)cc1 | 0 | 0 | 0 | 0 | 0 | -
CC(C)c1nnc(SCC(=O)Nc2ccc3c(c2)OCCO3)n1C | 0 | 0 | 0 | 0 | 0 | -
Cc1cccc(NC(=S)NCC23C=CC(O2)C2C(=O)N(c4ccc(Cl)cc4)C(=O)C23)c1 (stereo not given) | 0 | 0 | 0 | 0 | 78 | 31
COc1ccc(C(=O)C[n+]2ccc3c(c2)nc(Cc2ccccc2)n3C)cc1 | - | - | 0 | 0 | 29 | 0
COc1cc2c(c(OC3OC(CO)C(O)C(O)C3O)c1)C(=O)CC(c1ccc(O)cc1)O2 (stereo not given) | 0 | - | 0 | 0 | 0 | -
CN(C)CC1CC/C(=C\c2ccc(O)cc2)C1=O (stereo not given) | 0 | 0 | 0 | 0 | 53 | 45
Cc1ccc(N2C(=O)CC(N3CCN(c4ccc(F)cc4)CC3)C2=O)c(C)c1 (stereo not given) | 0 | 0 | 0 | 0 | 0 | -
O=[N+]([O-])c1cc2cccnc2c2ncccc12 | 0 | - | 0 | 0 | 0 | -

Source: PubChem (The Scripps Research Institute Molecular Screening Center)
